Source: ChEMBL document CHEMBL3085685, “In vitro and in vivo antileishmanial and trypanocidal studies of new N-benzene- and N-naphthalenesulfonamide derivatives” (J Med Chem, 2013)

Key:
[1] = Cytotoxicity against mouse J774 cells assessed as reduction of cell viability after 24 hrs by resazurin dye-based fluorometric analysis
Summary of the method: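 J774 macrophages in RPMI 1640 with 10% heat-inactivated FBS, seeded at 5 × 10^4 cells/well and attached 24 h at 37 °C, 5% CO2. Medium swapped for drug dilutions for 24 h. Then 2.5 mM resazurin stock added for 3 h, fluorescence read at 535 nm excitation / 590 nm emission. Triplicate; CC50 from probit analysis.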

Leishmania amazonensis = assay: Leishmanicidal activity against extracellular promastigote stage of Leishmania amazonensis MHOM/Br/79/Maria assessed as reduction of parasite load after 48 hrs by resazurin dye-based fluorometric analysis; type: functional, organism-based; conditions: Leishmania amazonensis, MHOM/Br/79/Maria, 48 h; read-out: IC50
Summary of the method: (§1)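 Log-phase promastigotes cultured in Schneider's medium with 20% heat-inactivated FBS at 26 °C, 2.5 × 10^5 per well. DMSO-dissolved compounds added as 2-fold serial dilutions, final DMSO ≤0.2% (v/v), 48 h at 26 °C. Growth read by 2.5 mM resazurin stock, fluorescence 535/590 nm. Triplicate; IC50 by probit analysis.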

Leishmania guyanensis = assay: Leishmanicidal activity against extracellular promastigote stage of Leishmania guyanensis 141/93 assessed as reduction of parasite load after 48 hrs by resazurin dye-based fluorometric analysis; type: functional, organism-based; conditions: Leishmania guyanensis, 141/93, 48 h; read-out: IC50; summary of the method: as §1
Leishmania braziliensis = assay: Leishmanicidal activity against extracellular promastigote stage of Leishmania braziliensis 2903 assessed as reduction of parasite load after 48 hrs by resazurin dye-based fluorometric analysis; type: functional, organism-based; conditions: Leishmania braziliensis, 2903, 48 h; read-out: IC50; summary of the method: as §1
Leishmania infantum = assay: Leishmanicidal activity against extracellular promastigote stage of Leishmania infantum MCAN/ES/96/BCN150 assessed as reduction of parasite load after 48 hrs by resazurin dye-based fluorometric analysis; type: functional, organism-based; summary of the method: as §1
Trypanosoma cruzi = assay: Trypanocidal activity against extracellular epimastigote stage of Trypanosoma cruzi CL-B5 assessed as reduction of parasite load after 72 hrs by CPRG-based colorimetric analysis
[2] = Leishmania infantum, MCAN/ES/96/BCN150, 48 h, read-out: IC50
[3] = Trypanosoma cruzi, CL-B5, 72 h, read-out: IC50

Which CC50 at 24 h [1] does the source give for CC1CCCN(S(=O)(=O)c2ccccc2)C1 (stereo not drawn) here?
The CC50 at 24 h was at least 300 µM.

What about the IC50 (Leishmania amazonensis) of the same molecule?
The IC50 was 40.9 µM.

What about the IC50 (Leishmania guyanensis) of the same molecule?
Its IC50 is 54.3 µM.

What about the IC50 (Leishmania braziliensis) of the same molecule?
Its IC50 is 115 µM.

And the IC50 (Leishmania infantum; [2])?
The IC50 was 112 µM.

What about the IC50 (Trypanosoma cruzi) of the same molecule?
The IC50 was “Not Active”.

Which results are given for O=[N+]([O-])c1ccc(S(=O)(=O)Nc2ccc3cn[nH]c3c2)cc1?
CC50 at 24 h [1]: ≥ 300 µM; IC50 (Leishmania amazonensis): 60.3 µM; IC50 (Leishmania guyanensis): 48.1 µM; IC50 (Leishmania braziliensis): 21.7 µM; IC50 (Leishmania infantum; [2]): 43.3 µM; IC50 (Trypanosoma cruzi): Not Active

For O=[N+]([O-])c1ccc(S(=O)(=O)Nc2ccc3nccnc3c2)cc1, which CC50 at 24 h [1] is on record?
The CC50 at 24 h was at least 300 µM.

What about the IC50 (Leishmania amazonensis) of the same molecule?
Its IC50 is 198 µM.

And the IC50 (Leishmania guyanensis)?
The IC50 was 101 µM.

What about the IC50 (Leishmania braziliensis) of the same molecule?
The IC50 was 60.8 µM.

And the IC50 (Leishmania infantum; [2])?
The IC50 was 81.7 µM.

And the IC50 (Trypanosoma cruzi)?
Its IC50 is “Not Active”.

Which results are given for Cc1cc2cc(NS(=O)(=O)c3cccc4ccccc34)ccc2[nH]1?
CC50 at 24 h [1]: 24.6 µM; IC50 (Leishmania amazonensis): 7.4 µM; IC50 (Leishmania guyanensis): 13.6 µM; IC50 (Leishmania braziliensis): 11.6 µM; IC50 (Leishmania infantum; [2]): 11.9 µM

For Cc1cc2cc(NS(=O)(=O)c3ccc(Cl)cc3)ccc2[nH]1, which CC50 at 24 h [1] is on record?
The CC50 at 24 h was 195 µM.

What about the IC50 (Leishmania amazonensis) of the same molecule?
Its IC50 is 18.2 µM.

And the IC50 (Leishmania guyanensis)?
The IC50 was 10.4 µM.

What about the IC50 (Leishmania braziliensis) of the same molecule?
Its IC50 is 23 µM.

And the IC50 (Leishmania infantum; [2])?
The IC50 was 12.4 µM.

What does the source list for O=[N+]([O-])c1ccc(S(=O)(=O)Nc2nccc3ccccc23)cc1?
CC50 at 24 h [1]: 41.3 µM; IC50 (Leishmania amazonensis): 27 µM; IC50 (Leishmania guyanensis): 24.6 µM; IC50 (Leishmania braziliensis): 42.5 µM; IC50 (Leishmania infantum; [2]): 39.5 µM; IC50 (Trypanosoma cruzi; [3]): 136 µM

Which results are given for O=S(=O)(Nc1nccc2ccccc12)c1ccc(Cl)cc1?
CC50 at 24 h [1]: ≥ 300 µM; IC50 (Leishmania amazonensis): 82.8 µM; IC50 (Leishmania guyanensis): 4.3 µM; IC50 (Leishmania braziliensis): 37 µM; IC50 (Leishmania infantum; [2]): 51.4 µM; IC50 (Trypanosoma cruzi): Not Active

With O=S(=O)(Nc1ccc2[nH]ncc2c1)c1ccc(F)cc1 as the molecule, how does the CC50 at 24 h [1] read?
Its CC50 at 24 h is at least 300 µM.

What about the IC50 (Leishmania amazonensis) of the same molecule?
The IC50 was 116 µM.

What about the IC50 (Leishmania guyanensis) of the same molecule?
The IC50 was 102 µM.

And the IC50 (Leishmania braziliensis)?
Its IC50 is 86.6 µM.

And the IC50 (Leishmania infantum; [2])?
The IC50 was 65.4 µM.

What about the IC50 (Trypanosoma cruzi) of the same molecule?
Its IC50 is “Not Active”.

With O=S(=O)(Nc1ccc2nccnc2c1)c1ccc(F)cc1 as the molecule, how does the CC50 at 24 h [1] read?
The CC50 at 24 h was 43.9 µM.

And the IC50 (Leishmania amazonensis)?
Its IC50 is 14.2 µM.

And the IC50 (Leishmania guyanensis)?
The IC50 was 29.8 µM.

What about the IC50 (Leishmania braziliensis) of the same molecule?
The IC50 was 13.4 µM.

And the IC50 (Leishmania infantum; [2])?
Its IC50 is 33.4 µM.

Which CC50 at 24 h [1] does the source give for O=[N+]([O-])c1ccc(S(=O)(=O)Nc2ccc3[nH]ncc3c2)cc1 here?
Its CC50 at 24 h is 133 µM.

What about the IC50 (Leishmania amazonensis) of the same molecule?
The IC50 was 66.7 µM.

What about the IC50 (Leishmania guyanensis) of the same molecule?
The IC50 was 140 µM.

And the IC50 (Leishmania braziliensis)?
The IC50 was 80.8 µM.

What about the IC50 (Leishmania infantum; [2]) of the same molecule?
The IC50 was 61.3 µM.

Which CC50 at 24 h [1] does the source give for O=S(=O)(Nc1ccc2[nH]ncc2c1)c1cccc2ccccc12 here?
The CC50 at 24 h was 30 µM.

What about the IC50 (Leishmania amazonensis) of the same molecule?
The IC50 was 37.7 µM.

And the IC50 (Leishmania guyanensis)?
Its IC50 is 52.8 µM.

What about the IC50 (Leishmania braziliensis) of the same molecule?
The IC50 was 39.7 µM.

And the IC50 (Leishmania infantum; [2])?
Its IC50 is 37.3 µM.

For O=S(=O)(Nc1nccc2ccccc12)c1ccccc1, which CC50 at 24 h [1] is on record?
The CC50 at 24 h was at least 300 µM.

And the IC50 (Leishmania amazonensis)?
Its IC50 is 93.5 µM.

And the IC50 (Leishmania guyanensis)?
The IC50 was 93.5 µM.

What about the IC50 (Leishmania braziliensis) of the same molecule?
The IC50 was 162 µM.

What about the IC50 (Leishmania infantum) of the same molecule?
Its IC50 is “Not Active”.

What does the source list for Cc1cc2cc(NS(=O)(=O)c3ccc(F)cc3)ccc2[nH]1?
CC50 at 24 h [1]: 40.4 µM; IC50 (Leishmania amazonensis): 12.5 µM; IC50 (Leishmania guyanensis): 117 µM; IC50 (Leishmania braziliensis): 42.7 µM; IC50 (Leishmania infantum; [2]): 34.5 µM

What does the source list for O=[N+]([O-])c1ccc(S(=O)(=O)Nc2ncccn2)cc1?
CC50 at 24 h [1]: ≥ 300 µM; IC50 (Leishmania amazonensis): 68.6 µM; IC50 (Leishmania guyanensis): 46.4 µM; IC50 (Leishmania braziliensis): 48.8 µM; IC50 (Leishmania infantum; [2]): 76.4 µM; IC50 (Trypanosoma cruzi; [3]): 156 µM

With O=S(=O)(Nc1ccc2nccnc2c1)c1ccc(Cl)cc1 as the molecule, how does the CC50 at 24 h [1] read?
Its CC50 at 24 h is 23.8 µM.

And the IC50 (Leishmania amazonensis)?
Its IC50 is 46.2 µM.

What about the IC50 (Leishmania guyanensis) of the same molecule?
Its IC50 is 25.9 µM.

What about the IC50 (Leishmania braziliensis) of the same molecule?
Its IC50 is 80.9 µM.

What about the IC50 (Leishmania infantum; [2]) of the same molecule?
The IC50 was 51.5 µM.

Which CC50 at 24 h [1] does the source give for Cc1cc2cc(NS(=O)(=O)c3ccc([N+](=O)[O-])cc3)ccc2[nH]1 here?
Its CC50 at 24 h is 132 µM.

What about the IC50 (Leishmania amazonensis) of the same molecule?
Its IC50 is 15.8 µM.

What about the IC50 (Leishmania guyanensis) of the same molecule?
Its IC50 is 19.6 µM.

And the IC50 (Leishmania braziliensis)?
The IC50 was 16.8 µM.

What about the IC50 (Leishmania infantum; [2]) of the same molecule?
Its IC50 is 35.2 µM.

What does the source list for O=S(=O)(Nc1cccc2cnccc12)c1ccc(Cl)cc1?
CC50 at 24 h [1]: 60.8 µM; IC50 (Leishmania amazonensis): 8.4 µM; IC50 (Leishmania guyanensis): 22.6 µM; IC50 (Leishmania braziliensis): 29.8 µM; IC50 (Leishmania infantum; [2]): 21 µM

Which CC50 at 24 h [1] does the source give for O=[N+]([O-])c1ccc(S(=O)(=O)Nc2ccc3ncsc3c2)cc1 here?
Its CC50 at 24 h is at least 300 µM.

What about the IC50 (Leishmania amazonensis) of the same molecule?
Its IC50 is 89.6 µM.

What about the IC50 (Leishmania guyanensis) of the same molecule?
The IC50 was 53.7 µM.

What about the IC50 (Leishmania braziliensis) of the same molecule?
Its IC50 is 31 µM.

And the IC50 (Leishmania infantum; [2])?
The IC50 was 85.5 µM.

What about the IC50 (Trypanosoma cruzi) of the same molecule?
Its IC50 is “Not Active”.
